The results in this text go back to paper PMC3624906 (The Biochemical journal, 2012).

As usually defined, the Kd is the concentration at which binding is half-saturated. Higher therefore signals weaker binding. A word on the IC50: it is the point on the concentration scale where inhibition reaches its midpoint. A higher IC50 goes with a need for much substance.

Test [1] addresses GST-MIM-S1 (murine) (UniProt Q8R1S4). Put plainly: pull-down.
The target of test [2] is T1, MIM-Myc (murine, UniProt Q8R1S4 1-759).
T1 sequence (looked up): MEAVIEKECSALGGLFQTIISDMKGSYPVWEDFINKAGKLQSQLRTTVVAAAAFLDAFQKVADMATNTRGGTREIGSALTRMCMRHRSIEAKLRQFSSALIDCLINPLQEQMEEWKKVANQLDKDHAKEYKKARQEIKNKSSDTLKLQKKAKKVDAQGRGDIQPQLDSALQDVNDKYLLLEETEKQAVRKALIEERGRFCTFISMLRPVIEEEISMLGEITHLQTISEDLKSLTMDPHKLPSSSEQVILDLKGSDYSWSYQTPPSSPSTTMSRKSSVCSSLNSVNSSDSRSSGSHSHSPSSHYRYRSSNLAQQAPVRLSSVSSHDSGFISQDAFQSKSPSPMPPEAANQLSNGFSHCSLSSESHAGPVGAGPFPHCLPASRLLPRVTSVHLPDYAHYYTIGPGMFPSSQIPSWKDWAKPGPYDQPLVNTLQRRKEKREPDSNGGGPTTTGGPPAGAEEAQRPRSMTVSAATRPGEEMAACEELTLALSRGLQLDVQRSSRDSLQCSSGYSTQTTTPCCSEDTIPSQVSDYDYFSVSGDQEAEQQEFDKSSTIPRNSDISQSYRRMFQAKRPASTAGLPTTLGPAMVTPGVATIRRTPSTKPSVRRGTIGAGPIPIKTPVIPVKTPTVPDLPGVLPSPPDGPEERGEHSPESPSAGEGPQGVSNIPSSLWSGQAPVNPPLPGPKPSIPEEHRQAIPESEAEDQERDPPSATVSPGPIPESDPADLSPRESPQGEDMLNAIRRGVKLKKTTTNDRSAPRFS
Kind of test: co-IP.

The target in test [3] is T2, MIM-GFP (murine, UniProt Q8R1S4 1-759).
T2 sequence (looked up): T1 sequence (looked up)
Kind of test: co-IP.

The target of test [4] is T1, MIM-Myc. Kind of test: pull-down.
In test [5] the test system is MIM-I-BAR-Myc. Put plainly: Pull-down of cell lysates with GST-MIM-S1/-S2, unbound MIM by Western blot. It is filed as binding, murine. The note with it: GST-tagged recombinant peptide, Western blot anti-Myc, in words. Put shortly: (§1)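 GST-tagged test peptide made in DH5α (0.5 mM IPTG added at OD600 0.3–0.4, then 90 min). It was captured on glutathione Sepharose 4B (2 h, 4°C) and washed in PBS. 293T cells were transfected with the Myc-tagged MIM construct and lysed 48 h later. Lysates were precipitated with the bead-bound peptide at varying concentrations. Supernatant (unbound MIM) and washed pellets were analysed by SDS-PAGE/anti-Myc Western blot with chemiluminescence.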

Test [6] relates to MIM-Myc. Described as above. It is filed as binding, murine. The conditions noted are these: GST-tagged recombinant peptide, Western blot anti-Myc, in words. Put shortly:
as §1
(In general: A western blot detects proteins with antibodies after separation by electrophoresis.)

As to MIM-I-BAR-Myc (domain or fragment), the dissociation constant (Kd) in test [1] was determined as 65 nM. Consider AFQKVADMATNTRGGTREIGSALTRMCMRHRSI [MIM-S3], for which the IC50 in test [2] is 140 nM.

B1: GST-MIM-S1 (domain or fragment, murine, UniProt Q8R1S4 18-89, looked up)
chain: TIISDMKGSYPVWEDFINKAGKLQSQLRTTVVAAAAFLDAFQKVADMATNTRGGTREIGSALTRMCMRHRSI
The molecule B1 returned an IC50 in test [3] of 213 nM. This molecule gave a Kd in test [4] of 110 nM.

B2: GST-MIM-S1: recombinant GST-tagged form of peptide MIM-S1 (protein)
chain: B1 chain
modifications: left off: GST, end not stated, kept
Take B2: in test [5], the “pull-down of MIM-I-BAR-Myc from 293T lysates” value is on record as “able to precipitate effectively”. Also, in test [6], the “pull-down of MIM-Myc from 293T lysates” value is “able to precipitate effectively”.
